HTR5A inv ag: inverse agonist of human HTR5A in OPRM1-OPRD1 counter-screen | AID 504634 | inhibition, % at 9.3 µM | P47898 | 340,000 tested, 0.083% active | HTR5A cell line, luminescence, inverse agonism; in the data active = inhibition mostly above about 23%, no sharp cut-off; inactive = mostly below about 18%
MOR-DOR ag: OPRM1-OPRD1 heterodimerization agonism; P35372+P41143; activation, % at 9.3 µM; AID 504326; 340,000 tested, 0.3% active; cells, luminescence; in the data active = activation above about 18%
Target sequence (P35372 whole entry, looked up): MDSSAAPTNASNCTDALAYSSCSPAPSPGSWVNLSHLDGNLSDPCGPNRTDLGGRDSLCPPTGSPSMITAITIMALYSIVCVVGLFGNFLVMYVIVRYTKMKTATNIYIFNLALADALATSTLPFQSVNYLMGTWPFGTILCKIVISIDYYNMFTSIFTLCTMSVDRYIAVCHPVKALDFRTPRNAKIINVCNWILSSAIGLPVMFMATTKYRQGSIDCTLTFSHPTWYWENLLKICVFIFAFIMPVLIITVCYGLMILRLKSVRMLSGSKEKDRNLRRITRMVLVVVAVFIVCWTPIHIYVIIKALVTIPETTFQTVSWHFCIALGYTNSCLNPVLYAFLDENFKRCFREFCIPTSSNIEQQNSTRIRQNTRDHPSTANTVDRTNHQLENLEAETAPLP
Target sequence (P41143 whole entry, looked up): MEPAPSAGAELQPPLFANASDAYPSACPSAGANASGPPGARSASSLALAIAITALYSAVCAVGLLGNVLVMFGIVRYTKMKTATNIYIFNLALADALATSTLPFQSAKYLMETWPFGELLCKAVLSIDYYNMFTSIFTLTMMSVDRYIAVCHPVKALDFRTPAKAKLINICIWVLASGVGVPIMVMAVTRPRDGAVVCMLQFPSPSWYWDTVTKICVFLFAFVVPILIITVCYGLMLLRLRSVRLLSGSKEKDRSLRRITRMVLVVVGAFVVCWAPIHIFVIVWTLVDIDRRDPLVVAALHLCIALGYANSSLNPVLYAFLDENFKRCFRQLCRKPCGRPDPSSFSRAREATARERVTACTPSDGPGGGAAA
HTR5A ag ctr: counter-screen for OPRM1-OPRD1 agonists: human HTR5A agonism; HTR5A agonist assay, luminescence, cell-based; P47898; activation, % at 9.3 µM; 340,000 tested, 0.61% active; AID 504692; in the data active = activation mostly above about 9.5%, no sharp cut-off; inactive = mostly below about 7.6%
MC4R antagonist: human MC4R antagonism in cAMP assay. P32245. MC4R-expressing cells, MTII-stimulated cAMP, LANCE TR-FRET. inhibition, % at 6.5 µM. 360,000 tested, 0.48% active. AID 540295;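 active = inhibition above its plate's cutoff, the mean of tested wells on that plate plus 3 SD, cut at about 29% in these data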
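material = U2OS cells stably expressing human melanocortin 4 receptor (MC4R) | also added = Melanotan II challenge | dosing = single nominal compound dose of 6.5 µM | detection = TR-FRET with Eu-cAMP and labeled anti-cAMP, 671 nm | replication = singlicate | timing = compound 30 min, challenge 1 h, detection 1 h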
MC4R barr agon: human MC4R agonism via beta-arrestin; AID 540308; activation, % at 8.9 µM; U2OS MC4R beta-arrestin complementation, luminescence; percent of melanotan II response, DMSO zero; 360,000 tested, 0.98% active; P32245;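 active = activation above a per-plate cutoff, the mean activation of sample wells on that plate plus 3 SD, cut at about 8% in these data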
MOR-DOR inv ag-1: inverse agonists of human mu-delta opioid receptor heterodimerization; cell-based MOR-DOR heterodimer luminescence, inverse agonism; 340,000 tested, 0.21% active; inhibition, % at 9.3 µM; in the data active = inhibition above about 22%, passing the limit was not always enough
MOR-DOR inv ag-2: opioid heterodimer inverse agonism, HTR5A counter-screen; shares compounds with HTR5A inv ag; U2OS counter-screen cells, complementation luminescence; inhibition, % at 9.3 µM; 190 tested, under 10 active
HTR5A inv confrm: HTR5A (human) inverse agonism, confirmation; shares compounds with HTR5A inv ag; HTR5A-expressing cells, luminescence; inhibition, % at 9.3 µM; 190 tested, under 10 active
Hits are given with their value; n = inactive; x = no result given. An excerpt weighted towards active compounds, which were near 2.4% of everything screened. Unless noted, the rule behind the calls is not given here.

SMILES | HTR5A inv ag | MOR-DOR ag | HTR5A ag ctr | MC4R antagonist | MC4R barr agon | MOR-DOR inv ag-1 | MOR-DOR inv ag-2 | HTR5A inv confrm
C#CCn1c(=NC(=O)c2cc(Cl)sc2Cl)sc2cc(S(N)(=O)=O)ccc21 | n | n | n | n | n | n | x | x
COc1ccc(NC(=O)CNC(=O)C2CCCCC2)cc1OC | n | n | n | n | n | n | x | x
Cc1ccsc1/C=C/c1ccc2cccc(O)c2n1 | 32 | n | n | n | n | n | n | n
O=C(O)CCN1CCN(S(=O)(=O)c2ccc3ccccc3c2)CC1 | n | n | n | n | n | n | x | x
Cc1cc(C(=O)CCl)c(C)n1-c1c(C)n(C)n(-c2ccccc2)c1=O | n | n | n | n | n | n | x | x
COC(=O)c1sc(NC(=O)COc2ccc(OC)cc2)nc1C | n | n | n | n | n | n | x | x
Oc1cccc2ccc(/C=C/c3ccccc3Br)nc12 | 62 | n | n | n | n | n | n | 51
CCCCCCNC(=O)C(C(=O)OCC)C1CCCCC1 (stereo not drawn) | n | n | n | n | n | n | x | x
CC(Sc1ncccn1)C(=O)NC1CCCC1 (stereo not drawn) | 37 | n | n | n | n | n | n | n
CN(C)c1ccc2c(c1)Sc1cc(N(C)C)ccc1N2C(=O)c1ccccc1 | n | n | n | n | n | n | x | x
Cc1noc(/C=C/c2ccco2)c1S(=O)(=O)N1CCC(C(=O)NCc2ccco2)CC1 | 27 | n | n | n | n | n | n | n
COc1cc(/C=C2/SC(=S)N(Cc3ccccc3)C2=O)ccc1O | 30 | n | n | n | n | n | n | n
COc1ccc(C)cc1-n1c(SCC(=O)NCC2CCCO2)nc2c([nH]c3ccccc32)c1=O (stereo not drawn) | n | n | n | n | n | n | x | x
COCCn1c(SCC(=O)Nc2ccccc2OC)nc2ccccc2c1=O | n | n | n | n | n | n | x | x
CC(C)CN1C(Nc2ccccc2)=NC[C@@H]1C | n | n | n | n | n | n | x | x
O=C(NCCN1CCOCC1)c1cccc(NS(=O)(=O)c2ccc(Br)cc2)c1 | n | n | n | n | n | n | x | x
O=C(NCCOc1nc(N2CCCCC2)nc(N2CCCCC2)n1)Nc1ccccc1 | n | n | n | n | n | n | x | x
COc1ccc(S(=O)(=O)Nc2cccc3c2O[C@H](CN(C)S(=O)(=O)c2ccc(F)cc2)[C@H](C)CN([C@H](C)CO)C3=O)cc1 | 39 | n | n | n | n | n | n | n
O=C(NNC(=S)Nc1ccccc1)NNC(=S)Nc1ccccc1 | n | n | n | n | n | n | x | x
CN(C)c1ccc(/C=C/c2ccc3ccccc3[n+]2C)cc1 | 29 | n | n | n | n | n | n | n
Cc1ccc(O)c(NC(=S)NC(=O)c2ccccc2Cl)c1 | 21 | n | n | n | n | n | n | n
COc1ccc(C(C)=O)cc1COc1cc(C)c(Cl)c(C)c1 | x | x | x | n | n | x | x | x
Cc1nonc1CN(C)C(=O)c1cc(COc2ccc(F)cc2Cl)on1 | 41 | n | n | n | n | n | n | n
CCCOc1ccc(S(=O)(=O)Nc2ccccn2)c2ccccc12 | n | n | n | n | n | n | x | x
S=c1[nH]nc(-c2cccc(Cl)c2)n1/N=C/c1ccc(-c2ccccc2Br)o1 | n | n | n | n | n | n | x | x
SMILES | HTR5A inv ag | MOR-DOR ag | HTR5A ag ctr | MC4R antagonist | MC4R barr agon | MOR-DOR inv ag-1 | MOR-DOR inv ag-2 | HTR5A inv confrm
COc1ccc(CC(=O)N(C)CC(=O)Nc2c(C)cccc2C)cc1S(=O)(=O)N1CCOCC1 | 28 | n | n | n | n | n | 81 | n
COCCCNC(=O)c1ccc2c(=O)n(Cc3ccc4c(c3)OCO4)c(=S)[nH]c2c1 | 57 | n | n | n | n | n | n | n
COc1cccc(NC(=S)N/N=C2/CCCCc3ccccc32)c1 | 35 | n | n | n | n | n | n | n
C[C@H](CO)N1C[C@H](C)[C@@H](CN(C)Cc2ccc(Oc3ccccc3)cc2)Oc2c(NC(=O)c3ccncc3)cccc2C1=O | n | n | n | n | n | n | x | x
CC1CC(C)CN(c2ncc3c(n2)CC(c2ccc(Cl)cc2)CC3=O)C1 (stereo not drawn) | 32 | n | n | n | n | n | n | n
O=C1/C(=C\c2ccc(O)c(O)c2)N=C2CCCCCN12 | 27 | n | n | n | n | n | n | n
COc1cccc(/C=N/Nc2nc(Nc3ccccc3)nc(-n3nc(C)cc3C)n2)c1O | 40 | n | n | n | n | n | n | n

Screening data as filed in PubChem.
